Assay [1] addresses T1, Kappa-type opioid receptor (Homo sapiens, UniProt P41145). Briefly: Displacement of [3H]U50488 from human kappa opioid receptor expressed in CHO cells. It is filed as cell-based. In outline: (§1)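 Binding was run on CHO membranes at 0.5 mg protein per sample, incubated at 25 °C in 50 mM Tris–HCl pH 7.5 with the receptor-specific radioligand and 12 compound concentrations. Naloxone defined nonspecific binding. Values are means ± SEM from three experiments, each run in triplicate.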
(In general: Displacement assays read how much labelled ligand stays bound in the presence of the test substance.)

Assay [2] deals with T2, Mu-type opioid receptor (Homo sapiens, UniProt P35372). The assay is described as follows: Displacement of [3H]DAMGO from human mu opioid receptor expressed in CHO cells. It counts as cell-based. In short, it runs like this: as §1
T2 sequence (P35372 whole entry): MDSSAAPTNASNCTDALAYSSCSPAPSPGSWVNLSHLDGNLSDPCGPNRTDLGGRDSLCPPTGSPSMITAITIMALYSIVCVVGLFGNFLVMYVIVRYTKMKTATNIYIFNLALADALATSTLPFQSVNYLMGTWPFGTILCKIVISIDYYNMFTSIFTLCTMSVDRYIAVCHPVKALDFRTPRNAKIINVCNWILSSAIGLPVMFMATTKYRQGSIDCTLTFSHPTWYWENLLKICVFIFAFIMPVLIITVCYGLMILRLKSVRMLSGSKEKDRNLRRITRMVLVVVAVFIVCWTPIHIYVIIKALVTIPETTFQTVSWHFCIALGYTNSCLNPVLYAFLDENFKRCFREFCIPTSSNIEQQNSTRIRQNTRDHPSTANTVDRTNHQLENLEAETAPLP
In assay [3] the target is T3, Delta-type opioid receptor (Homo sapiens, UniProt P41143). Briefly: Displacement of [3H]naltrindole from human delta opioid receptor expressed in CHO cells. It counts as cell-based. In outline: as §1
T3 sequence (P41143 whole entry): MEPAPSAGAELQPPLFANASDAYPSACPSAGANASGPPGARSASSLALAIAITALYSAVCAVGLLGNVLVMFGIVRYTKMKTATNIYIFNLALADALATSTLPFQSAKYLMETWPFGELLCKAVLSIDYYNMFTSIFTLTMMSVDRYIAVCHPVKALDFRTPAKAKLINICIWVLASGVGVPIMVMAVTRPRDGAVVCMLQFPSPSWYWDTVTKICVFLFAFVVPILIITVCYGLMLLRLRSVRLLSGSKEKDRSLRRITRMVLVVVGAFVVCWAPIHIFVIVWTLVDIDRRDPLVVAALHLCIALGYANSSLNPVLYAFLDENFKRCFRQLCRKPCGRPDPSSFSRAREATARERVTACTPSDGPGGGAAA
The target of assay [4] is T2, Mu-type opioid receptor. The assay is described as follows: Agonist activity at human mu opioid receptor expressed in CHO cells assessed as stimulation of [35S]GTPgammaS binding by scintillation counting. It is filed as functional, cell-based. In short, it runs like this: (§2)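 CHO cell membranes expressing the opioid receptor were incubated with varying concentrations of compound in the presence of 0.8 nM [35S]GTPγS. EC50 and Emax were derived from the concentration–response data. Values are means from three experiments, each run in triplicate.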
(GTPγS resists hydrolysis and so accumulates on activated G proteins.)

The target in assay [5] is T1, Kappa-type opioid receptor. Briefly: Agonist activity at human kappa opioid receptor expressed in CHO cells assessed as stimulation of [35S]GTPgammaS binding by scintillation counting. It is filed as functional, cell-based. In outline: as §2
In assay [6] the target is T3, Delta-type opioid receptor. The assay is described as follows: Agonist activity at human delta opioid receptor expressed in CHO cells assessed as stimulation of [35S]GTPgammaS binding by scintillation counting. It is filed as functional, cell-based. In short, it runs like this:
as §2

For assay [7], the target named is Delta-type opioid receptor (Rattus norvegicus, UniProt P33533). Briefly: Displacement of [3H]p-Cl-DPDPE from rat delta opioid receptor expressed in rat C6 cells.
Sequence of Delta-type opioid receptor (Rattus norvegicus, UniProt P33533) (P33533 whole entry): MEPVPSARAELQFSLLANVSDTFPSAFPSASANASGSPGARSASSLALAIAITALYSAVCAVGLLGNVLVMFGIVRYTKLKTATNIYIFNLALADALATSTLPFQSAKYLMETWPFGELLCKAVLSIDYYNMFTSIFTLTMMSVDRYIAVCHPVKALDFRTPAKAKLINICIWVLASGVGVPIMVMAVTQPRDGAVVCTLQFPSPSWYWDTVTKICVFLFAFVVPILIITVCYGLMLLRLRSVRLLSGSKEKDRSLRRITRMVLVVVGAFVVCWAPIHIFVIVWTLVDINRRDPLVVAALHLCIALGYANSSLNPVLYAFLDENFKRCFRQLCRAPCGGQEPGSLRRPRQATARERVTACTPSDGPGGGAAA

T1 sequence (P41145 whole entry): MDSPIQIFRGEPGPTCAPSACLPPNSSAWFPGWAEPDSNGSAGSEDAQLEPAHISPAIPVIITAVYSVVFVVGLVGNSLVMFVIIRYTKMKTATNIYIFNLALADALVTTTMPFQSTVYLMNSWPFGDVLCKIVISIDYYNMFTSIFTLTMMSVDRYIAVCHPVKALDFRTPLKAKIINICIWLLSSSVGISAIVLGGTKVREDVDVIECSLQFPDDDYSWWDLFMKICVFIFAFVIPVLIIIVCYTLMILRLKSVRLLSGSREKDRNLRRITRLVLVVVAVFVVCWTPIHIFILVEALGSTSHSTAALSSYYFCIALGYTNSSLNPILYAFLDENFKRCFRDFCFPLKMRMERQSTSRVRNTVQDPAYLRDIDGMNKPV

On to `CN1CC[C@]23Cc4c(c5ccccc5n4C)C[C@]2(Cc2ccc(O)cc23)C1`, for which the Ki (commonly a measure of affinity in units of concentration, obtained from inhibition or displacement) in assay [1] is 1120 nM; on Mu-type opioid receptor [2], 40.2 nM; in assay [3] it was 268 nM. In addition, the concentration giving a half-maximal response (EC50) (as a rule, the concentration that produces a half-maximal response) on Mu-type opioid receptor [4] was 174 nM; in assay [5] it was 62.1 nM; in assay [6] it was 65 nM. In addition, the Emax (commonly the greatest response seen or fitted, relative to the assay's reference) on Mu-type opioid receptor [4] turned out to be 95.7%; in assay [5], 76.2%; in assay [6], 77.3%.
Turning to `COc1ccc2c(c1)[C@]13CCN(C)C[C@@]1(C2)Cc1c([nH]c2ccccc12)C3`, the results for the inhibition constant (Ki) (in assay [1]; on Mu-type opioid receptor [2]; in assay [3]) were 5120 nM, 1820 nM and 765 nM, respectively.
In the case of `COc1ccc2c(c1)[C@]13CCN(CC4CC4)C[C@@]1(C2)Cc1c([nH]c2ccccc12)C3`, the Ki in assay [1] was 2550 nM; at Mu-type opioid receptor [2] it was 1420 nM; in assay [3] it was 6650 nM.
For `Oc1ccc2c3c1O[C@H]1c4[nH]c5ccccc5c4C[C@@]4(O)[C@@H](C2)N(CC2CC2)CC[C@]314` [NALTRINDOLE], the inhibitory constant (Ki) in assay [7] stood at 0.2 nM.
With `Cn1c2c(c3ccccc31)C[C@@]13Cc4ccc(O)cc4[C@@]1(CCN(CC1CC1)C3)C2`, the values for the Ki (in assay [1]; on Mu-type opioid receptor [2]; in assay [3]) were 1520 nM, 469 nM and 1790 nM, respectively.
The like results for `COc1ccc2c(c1O)[C@]13CCN(C)[C@H](C2)[C@]1(O)Cc1c([nH]c2ccccc12)C3` were, in that order, 3160 nM, 1850 nM and 21.8 nM.
Consider `Oc1ccc2c(c1)[C@]13CCN(CC4CC4)C[C@@]1(C2)Cc1c([nH]c2ccccc12)C3`, for which the Ki in assay [1] was 704 nM; at Mu-type opioid receptor [2], 523 nM; in assay [3], 2550 nM. The EC50 was 33 nM on Mu-type opioid receptor [4], 67.1 nM in assay [5] and 10 nM in assay [6]. Besides, the Emax at Mu-type opioid receptor [4] was 88.6%; in assay [5] it was 79.9%; in assay [6], 91.4%.
As to `COc1c(O)ccc2c1[C@]13CCN(C)[C@H](C2)[C@]1(O)Cc1c([nH]c2ccccc12)C3`, the Ki at Mu-type opioid receptor [2] came out at 474 nM; in assay [3], 4.5 nM.
Take `COc1ccc2c(c1)[C@]13CCN(C)C[C@@]1(C2)Cc1c(n(C)c2ccccc12)C3`: the results for the Ki (in assay [1]; on Mu-type opioid receptor [2]; in assay [3]) were 3810 nM, 713 nM and greater than 10000 nM, respectively.
On the same counts, the results for `CN1CC[C@]23Cc4[nH]c5ccccc5c4C[C@]2(Cc2ccc(O)cc23)C1` are 1190 nM, 104 nM and 1120 nM.

The record behind these values is ChEMBL document CHEMBL1153456, “Synthesis and opioid receptor activity of indolopropellanes” (Bioorg Med Chem Lett, 2009).
